# Laboratory results from ChEMBL document CHEMBL1152334, “Quassinoid inhibition of AP-1 function does not correlate with cytotoxicity or protein synthesis inhibition” (J Nat Prod, 2009).
# Calls of active or inactive are those of the source. The calls are words filed in the database; no cut-off is given here.
# Tests used:
# [1] = Inhibition of protein synthesis in cell-free extract of mouse Krebs2 cells by SDS-PAGE; type: functional
# [2] = Growth inhibition of human NCI60 cells; type: functional
# HeLa = assay: Inhibition of protein synthesis in human HeLa cells assessed as [35S]methionine incorporation into protein treated for 45 mins before [35S]methionine addition by Whatman paper analysis; type: functional, cell-based
# [3] = target: Signal transducer and activator of transcription 3 (Homo sapiens) (UniProt P40763); assay: Inhibition of TPA-induced phosphorylation at Tyr705 of Stat3 in HEK293 whole cell extract at 31.6 uM treated 1 hr before TPA stimulation measured after 18 hrs by immunoblot analysis; type: cell-based
# Procedure, shortened: (§1)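 HEK293 cells were exposed to compound or DMSO for 1 h, then induced with TPA 10 ng/mL for 18 h. Cells were lysed in RIPA buffer (10 mM Tris-HCl pH 7.5, 1 mM EDTA, 0.1% SDS, 0.1% deoxycholate, protease inhibitor). Whole-cell extracts were immunoblotted for phospho-IκB-α and phospho-Stat3 (Tyr705), with tubulin as loading control.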
# [4] = target: Signal transducer and activator of transcription 3 (Homo sapiens) (UniProt P40763); assay: Inhibition of TPA-induced phosphorylation at Tyr705 of Stat3 in HEK293 whole cell extract at 35.5 uM treated 1 hr before TPA stimulation measured after 18 hrs by immunoblot analysis; procedure, shortened: as §1
# Nucleic Acid [5] = assay: Inhibition of TPA-induced SRE transfected in HEK293 cells treated 1 hr before TPA stimulation measured after 18 hrs by luciferase reporter gene assay; type: cell-based
# Procedure, shortened: (§2)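 HEK293 cells were grown in DMEM with 10% FBS at 37 °C and 5% CO2. They were transiently transfected with a luciferase reporter (0.1 µg/well); reporters were AP-1 (four TRE consensus copies from GCN4), NF-κB (five responsive-element copies) or SRE. After 24 h, medium went to DMEM with 0.2% FBS. Cells were pretreated 1 h with compound or DMSO, then given TPA 10 ng/mL for 18 h. Firefly luciferase was read from passive-lysis lysates, TPA alone = 100%, in quadruplicate.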
# [6] = target: Signal transducer and activator of transcription 3 (Homo sapiens) (UniProt P40763); assay: Inhibition of TPA-induced phosphorylation at Tyr705 of Stat3 in HEK293 whole cell extract at 40.8 uM treated 1 hr before TPA stimulation measured after 18 hrs by immunoblot analysis; type: cell-based; procedure, shortened: as §1
# [7] = target: Signal transducer and activator of transcription 3 (Homo sapiens) (UniProt P40763); assay: Inhibition of TPA-induced phosphorylation at Tyr705 of Stat3 in HEK293 whole cell extract at 20.4 uM treated 1 hr before TPA stimulation measured after 18 hrs by immunoblot analysis; type: cell-based; procedure, shortened: as §1
# [8] = target: Signal transducer and activator of transcription 3 (Homo sapiens) (UniProt P40763); assay: Inhibition of TPA-induced phosphorylation at Tyr705 of Stat3 in HEK293 whole cell extract at 15.8 uM treated 1 hr before TPA stimulation measured after 18 hrs by immunoblot analysis; type: cell-based; procedure, shortened: as §1
# [9] = target: Signal transducer and activator of transcription 3 (Homo sapiens) (UniProt P40763); assay: Inhibition of TPA-induced phosphorylation at Tyr705 of Stat3 in HEK293 whole cell extract at 71.3 uM treated 1 hr before TPA stimulation measured after 18 hrs by immunoblot analysis; type: cell-based; procedure, shortened: as §1
# [10] = target: T1, Inhibitor of nuclear factor kappa-B kinase subunit alpha (Homo sapiens) (UniProt O15111); assay: Inhibition of TPA-induced IkappaBalpha phosphorylation in HEK293 whole cell extract at 40.8 uM treated 1 hr before TPA stimulation measured after 18 hrs by immunoblot analysis; type: cell-based
# T1 sequence (whole entry): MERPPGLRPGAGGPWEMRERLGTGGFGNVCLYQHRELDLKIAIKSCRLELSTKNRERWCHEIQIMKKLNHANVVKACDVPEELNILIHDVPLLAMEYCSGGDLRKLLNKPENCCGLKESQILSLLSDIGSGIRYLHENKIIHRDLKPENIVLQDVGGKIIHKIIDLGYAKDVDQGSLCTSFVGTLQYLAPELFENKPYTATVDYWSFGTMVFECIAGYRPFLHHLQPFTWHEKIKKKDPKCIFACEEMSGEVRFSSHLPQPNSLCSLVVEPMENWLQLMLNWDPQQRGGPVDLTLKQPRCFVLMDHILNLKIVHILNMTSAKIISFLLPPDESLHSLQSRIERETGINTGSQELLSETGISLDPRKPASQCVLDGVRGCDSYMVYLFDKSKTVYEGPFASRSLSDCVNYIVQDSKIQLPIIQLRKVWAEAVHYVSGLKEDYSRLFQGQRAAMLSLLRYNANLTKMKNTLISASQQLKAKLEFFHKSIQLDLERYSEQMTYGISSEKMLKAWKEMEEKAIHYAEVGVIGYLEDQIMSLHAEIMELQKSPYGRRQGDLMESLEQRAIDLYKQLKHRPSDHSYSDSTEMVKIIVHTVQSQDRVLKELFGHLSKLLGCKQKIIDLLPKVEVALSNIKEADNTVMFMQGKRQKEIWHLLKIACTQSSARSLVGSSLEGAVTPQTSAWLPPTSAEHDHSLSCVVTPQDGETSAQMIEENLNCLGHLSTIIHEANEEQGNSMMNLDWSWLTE
# Procedure, shortened: (§3)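 HEK293 cells grown in DMEM with 10% FBS at 37 °C and 5% CO2. Cells were pretreated with quassinoid or DMSO for 1 h, then stimulated with TPA (10 ng/mL) for 18 h. Whole-cell extracts were made in RIPA buffer (10 mM Tris-HCl pH 7.5, 1 mM EDTA, 0.1% SDS, 0.1% deoxycholate, protease inhibitor). Immunoblots were probed for phospho-IκB-α, with tubulin as loading control.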
# [11] = target: T1, Inhibitor of nuclear factor kappa-B kinase subunit alpha (Homo sapiens); assay: Inhibition of TPA-induced IkappaBalpha phosphorylation in HEK293 whole cell extract at 20.4 uM treated 1 hr before TPA stimulation measured after 18 hrs by immunoblot analysis; type: cell-based; procedure, shortened: as §3
# HEK293 [12] = assay: Inhibition of TPA-induced NF-kappaB transfected in HEK293 cells treated 1 hr before TPA stimulation measured after 18 hrs by luciferase reporter gene assay; type: cell-based; procedure, shortened: as §2
# [13] = target: T1, Inhibitor of nuclear factor kappa-B kinase subunit alpha (Homo sapiens); assay: Inhibition of TPA-induced IkappaBalpha phosphorylation in HEK293 whole cell extract at 35.5 uM treated 1 hr before TPA stimulation measured after 18 hrs by immunoblot analysis; procedure, shortened: as §1
# [14] = target: T1, Inhibitor of nuclear factor kappa-B kinase subunit alpha (Homo sapiens); assay: Inhibition of TPA-induced IkappaBalpha phosphorylation in HEK293 whole cell extract at 71.3 uM treated 1 hr before TPA stimulation measured after 18 hrs by immunoblot analysis; type: cell-based; procedure, shortened: as §1
# [15] = Growth inhibition of human AP-1 beta-lactamase reporter screening assay cells at 1 uM; settings: AP-1 reporter cells
# [16] = target: T1, Inhibitor of nuclear factor kappa-B kinase subunit alpha (Homo sapiens); assay: Inhibition of TPA-induced IkappaBalpha phosphorylation in HEK293 whole cell extract at 31.6 uM treated 1 hr before TPA stimulation measured after 18 hrs by immunoblot analysis; type: cell-based; procedure, shortened: as §1
# [17] = target: T1, Inhibitor of nuclear factor kappa-B kinase subunit alpha (Homo sapiens); assay: Inhibition of TPA-induced IkappaBalpha phosphorylation in HEK293 whole cell extract at 15.8 uM treated 1 hr before TPA stimulation measured after 18 hrs by immunoblot analysis; type: cell-based; procedure, shortened: as §1
# Nucleic Acid [18] = assay: Inhibition of TPA-induced SRE transfected in HEK293 cells at 0.1 to 10 uM treated 1 hr before TPA stimulation measured after 18 hrs by luciferase reporter gene assay; type: cell-based; procedure, shortened: as §2
# HEK293 [19] = assay: Inhibition of TPA-induced NF-kappaB transfected in HEK293 cells at 0.1 to 10 uM treated 1 hr before TPA stimulation measured after 18 hrs by luciferase reporter gene assay; type: cell-based; procedure, shortened: as §2
# [20] = target: Transcription factor Jun (Homo sapiens) (UniProt P05412); assay: Inhibition of TPA-induced AP1 transfected in HEK293 cells assessed as inhibition of […] reporter activity at 0.1 to 10 uM treated 1 hr before TPA stimulation measured after 18 hrs by luciferase reporter gene assay; type: cell-based; procedure, shortened: as §2
# Sequence of Transcription factor Jun (Homo sapiens) (P05412 whole entry): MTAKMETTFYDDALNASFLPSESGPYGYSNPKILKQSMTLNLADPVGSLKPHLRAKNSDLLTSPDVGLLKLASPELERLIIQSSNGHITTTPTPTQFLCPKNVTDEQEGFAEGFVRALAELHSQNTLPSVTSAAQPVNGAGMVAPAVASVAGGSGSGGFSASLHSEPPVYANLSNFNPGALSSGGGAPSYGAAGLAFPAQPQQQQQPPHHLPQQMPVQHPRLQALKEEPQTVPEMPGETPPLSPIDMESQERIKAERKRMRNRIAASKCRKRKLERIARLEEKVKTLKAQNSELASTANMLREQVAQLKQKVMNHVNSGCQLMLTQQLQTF
# Sequence of Signal transducer and activator of transcription 3 (Homo sapiens) (P40763 whole entry): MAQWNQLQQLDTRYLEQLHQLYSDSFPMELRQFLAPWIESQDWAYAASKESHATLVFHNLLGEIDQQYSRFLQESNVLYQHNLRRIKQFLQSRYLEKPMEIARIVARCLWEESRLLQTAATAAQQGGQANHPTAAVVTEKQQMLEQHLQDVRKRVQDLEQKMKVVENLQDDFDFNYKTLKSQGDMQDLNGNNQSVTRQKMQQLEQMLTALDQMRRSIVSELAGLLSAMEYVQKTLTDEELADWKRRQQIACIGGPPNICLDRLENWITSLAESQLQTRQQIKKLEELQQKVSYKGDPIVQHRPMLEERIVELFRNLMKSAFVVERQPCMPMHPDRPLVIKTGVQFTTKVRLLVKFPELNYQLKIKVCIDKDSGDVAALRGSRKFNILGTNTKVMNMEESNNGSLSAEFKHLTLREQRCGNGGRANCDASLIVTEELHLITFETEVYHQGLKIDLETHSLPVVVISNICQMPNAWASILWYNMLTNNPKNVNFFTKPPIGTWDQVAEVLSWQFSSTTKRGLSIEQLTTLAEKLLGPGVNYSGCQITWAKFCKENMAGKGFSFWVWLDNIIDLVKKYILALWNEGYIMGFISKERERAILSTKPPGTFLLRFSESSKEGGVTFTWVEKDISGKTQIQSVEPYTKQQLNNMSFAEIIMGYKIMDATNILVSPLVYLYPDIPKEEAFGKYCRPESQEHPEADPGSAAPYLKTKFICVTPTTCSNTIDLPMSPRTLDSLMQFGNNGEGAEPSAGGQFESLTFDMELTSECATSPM
IC50 [1] [nM],IC50 (HeLa) [nM],inhibition [3],inhibition [4],inhibition [6],inhibition [7],inhibition [8],inhibition [9],SMILES,"GI50 ([2]; Homo sapiens, NCI60) [nM]",inhibition (Nucleic Acid [5]),inhibition (HEK293 [12]),also measured
910,670,inactive,inactive,inactive,inactive,inactive,inactive,CC(C)=CC(=O)O[C@@H]1[C@H]2C(C)=C[C@H](O)[C@@H](O)[C@]2(C)[C@H]2[C@]3(O)OC[C@@]24[C@@H]1OC(=O)C[C@H]4[C@@H](C)[C@H]3O,260,Dose-dependent effect,Dose-dependent effect,inhibition [13]: Active; inhibition [14]: Active
420,3.4,inactive,inactive,inactive,inactive,inactive,inactive,CCC(C)C(=O)O[C@H]1C(=O)O[C@@H]2C[C@H]3C(C)=CC(=O)[C@@H](O)[C@]3(C)[C@H]3[C@]4(O)OC[C@]32[C@@H]1[C@@H](C)[C@H]4O (some centres not stated) [AILANTHINONE],31000,Dose-dependent effect,Dose-dependent effect,inhibition [16]: Active; inhibition [17]: Active; inhibition at 1 µM [15]: < 25%
>30000,> 2000,,,,,,,COC1=C[C@@H](C)[C@@H]2C[C@H]3OC(=O)C[C@H]4C(C)=C(OC)C(=O)[C@H]([C@@]2(C)C1=O)[C@@]34C [QUASSIN],,,,inhibition (Nucleic Acid [18]): inactive; inhibition (HEK293 [19]): inactive; inhibition [20]: inactive

# The next lines start with the compound.
SMILES,IC50 [1] [nM],IC50 (HeLa) [nM],inhibition [3],inhibition [4],inhibition [6],inhibition [7],inhibition [8],inhibition [9],"GI50 ([2]; Homo sapiens, NCI60) [nM]",inhibition (Nucleic Acid [5]),inhibition (HEK293 [12]),also measured
C=C1[C@@H](O)[C@@]2(O)OC[C@@]34[C@H]1[C@@H](OC(=O)C/C=C/CCCCCCCC)C(=O)O[C@@H]3C[C@H]1C(C)=CC(=O)[C@@H](O)[C@]1(C)[C@@H]24,<10000,> 2000,,,,,,,24,,,
CC[C@](C)(O)C(=O)O[C@H]1C(=O)O[C@@H]2C[C@H]3C(C)=CC(=O)[C@@H](O)[C@]3(C)[C@H]3[C@@]4(O)OC[C@]32[C@@H]1[C@@H](C)[C@H]4O (stereo in doubt; 4),,,inactive,inactive,inactive,inactive,inactive,inactive,,Dose-dependent effect,Dose-dependent effect,inhibition [10]: Active; inhibition [11]: Active
CC[C@](C)(O)C(=O)O[C@H]1C(=O)O[C@@H]2C[C@H]3C(C)=CC(=O)[C@@H](O)[C@]3(C)[C@H]3[C@@]4(O)OC[C@]32[C@@H]1[C@@H](C)[C@H]4O (stereo in doubt; 4) [GLAUCARUBINONE],290,270,,,,,,,,,,GI50 [2]: 1800 nM; inhibition at 1 µM [15]: < 25%
CC1=C[C@H](O)[C@@H](O)[C@]2(C)[C@H]3[C@@]4(O)OC[C@]35[C@H]([C@@H](C)[C@H]4O)[C@@H](O)C(=O)O[C@@H]5C[C@@H]12 [GLAUCARUBOL],>30000,> 2000,,,,,,,41000,,,
